Screening data (PubChem)
Sampled rows, rich in hits. Any-hit rate of the full collection: about 3.5%.
MrgX1 agonist = activates human MrgX1 receptor signaling; MrgX1-HEK293 cells, Fluo-4 calcium fluorescence, agonist mode; active compounds read high; B-score at 10 µM; 0.44% of 310,000 active; AID 588627;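 active means calcium response B-score plate-corrected fluorescence ratio at least 3 library SD, with starting fluorescence B-score inside 5 SD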
Target sequence (Q96LB2 whole entry, looked up): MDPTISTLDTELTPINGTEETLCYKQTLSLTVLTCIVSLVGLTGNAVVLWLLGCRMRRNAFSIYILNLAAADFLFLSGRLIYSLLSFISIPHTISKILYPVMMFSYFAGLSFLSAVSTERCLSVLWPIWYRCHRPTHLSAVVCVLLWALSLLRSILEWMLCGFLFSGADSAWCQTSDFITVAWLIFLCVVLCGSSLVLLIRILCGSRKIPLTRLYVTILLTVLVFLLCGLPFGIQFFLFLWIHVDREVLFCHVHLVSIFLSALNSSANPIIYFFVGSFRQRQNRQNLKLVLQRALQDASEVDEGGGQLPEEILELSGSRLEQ
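times = overnight plating, then 30 min 37 °C plus 30 min room-temperature dye loading | assay system = stable human MrgX1 HEK293 cell line | input = fifteen thousand cells per well | signal = kinetic calcium dye fluorescence, Fluo-4 NW | dosing = compound delivered in addition one of three | read-out = B-scored fluorescence response ratio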
RGS4 pot = potentiators or activators of RGS4; HEK293 M3R/inducible RGS4, carbachol calcium flux Fluo4; active compounds read low; B-score at 10 µM; 0.92% of 310,000 active; AID 463111;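 active means B-score of the integrated calcium signal more than 4 SD below the library mean, with starting fluorescence not abnormally high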;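 further: negative B-score means reduced calcium response which marks RGS4 activation or potentiation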
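Assay system: Inducible-RGS4 HEK293 cells carrying M3 receptor | Schedule: Compound preincubation 20 min at room temperature before agonist | Signal: Kinetic calcium fluorescence imaging with Fluo4-AM dye, 2 µM | Read-out basis: B score from integrated fluorescence ratio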
MrgX1 allo act = human MrgX1 positive allosteric modulation, primary screen; Q96LB2; MrgX1-HEK293, Fluo-4 calcium flux, FDSS; active compounds read high; B-score at 10 µM; 0.63% of 310,000 active; AID 588675;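 active means plate-corrected calcium response at least 3 library SD above typical, normal starting fluorescence, not activating the receptor alone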;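 further: compound read alongside a low EC10 to EC30 dose of BAM8-22 agonist; peak minus trough fluorescence over baseline measured at the second addition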
RGS4 inh = inhibitors of human RGS4; HEK293 M3R/RGS4 inducible, Fluo-4 calcium flux; active compounds read high; triggered by carbachol at its EC20; 0.45% of 310,000 active; P49798; B-score at 10 µM;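 active means B-score, a plate-corrected calcium signal, over three deviations above library mean, with baseline fluorescence within five deviations of library mean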;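 further: RGS4 expression induced by doxycycline in cells with stable M3 receptor; B-score is computed from the integrated fluorescence ratio over baseline after carbachol; higher B-score means a larger calcium signal and so more RGS4 inhibition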
Target sequence (P49798 whole entry, looked up): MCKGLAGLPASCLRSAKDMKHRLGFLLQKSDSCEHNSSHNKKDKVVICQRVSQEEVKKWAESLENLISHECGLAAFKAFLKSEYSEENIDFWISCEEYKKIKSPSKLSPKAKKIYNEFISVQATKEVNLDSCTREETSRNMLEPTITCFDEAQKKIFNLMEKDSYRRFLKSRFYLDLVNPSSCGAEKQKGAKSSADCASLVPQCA
MrgX1 antag = antagonists of human MrgX1 receptor; Q96LB2; MRGX1-HEK293 calcium flux, Fluo-4, BAM8-22 antagonism; active compounds read low; B-score at 10 µM; 1.3% of 310,000 active; AID 588676;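 active means calcium-response B-score plate-corrected more than 3 library SD below zero, starting fluorescence within 5 deviations, no agonist response on first addition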;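 further: peak minus trough fluorescence over baseline after final BAM8-22 challenge near maximal dose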
MrgX1 ant reconf = reconfirmed antagonist of human MrgX1 receptor signaling. shares compounds with MrgX1 antag. MrgX1-HEK293, BAM8-22 calcium flux, Fluo-4; active compounds read low. remaining BAM8-22 calcium response % of control (active compounds read low), % at 10 µM. 19% of 2,300 active;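 active means remaining agonist calcium response no higher than 100% minus 3 SD of agonist-only control wells, with starting fluorescence near control levels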;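 further: agonist BAM8-22 given at a near maximal EC90 to ECmax level; peak minus minimum fluorescence divided by baseline after agonist addition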
HEK293 Ca flux = MrgX1 antagonist counter-screen hit in parental HEK293 cells; Fluo-4 calcium fluorescence, FDSS; AID 624111; 2% of 4,000 active; shares compounds with MrgX1 antag; fluorescence ratio F(max-min)/F0 at 10 µM;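 active means duplicate-averaged calcium fluorescence ratio at least three times the standard deviation of buffer wells, a nonspecific response in parental cells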
HEK293 Ca counter = activity in parental HEK293 cells without MrgX1 | 0.4% of 4,000 active | fluorescence ratio F(max-min)/F0 at 10 µM | parental HEK293 calcium flux, Fluo-4 fluorescence ratio; active compounds read high | shares compounds with MrgX1 antag;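 active means calcium fluorescence ratio, averaged over duplicates, at least 3 SD of the buffer-well ratio, meaning a nonspecific response in receptor-free cells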;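 further: untransfected parental HEK293 lacking MrgX1 used as counterscreen for MrgX1 allosteric activators; fluorescence change taken during the second addition on a kinetic imager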
HEK293 Ca cntr2 = MrgX1 activator counter-screen hit in parental HEK293 cells | fluorescence ratio F(max-min)/F0 at 10 µM | shares compounds with MrgX1 antag | 8.7% of 4,000 active | Fluo-4 calcium fluorescence (FDSS); active compounds read high;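 active means calcium fluorescence ratio at least three times the spread of buffer wells, meaning a non-specific response in parental cells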
The depositor's hits bear a star; i = inactive; · = no result given.

SMILES | MrgX1 agonist | RGS4 pot | MrgX1 allo act | RGS4 inh | MrgX1 antag | MrgX1 ant reconf | HEK293 Ca flux | HEK293 Ca counter | HEK293 Ca cntr2
Cc1ccc(C(=O)NCc2ccco2)cc1 | i | i | i | i | -5.32* | i | i | i | i
CCCOc1ccc(Br)cc1CSC(=N)N | i | i | i | i | -4.6* | i | i | i | i
CCOc1ccccc1N(C)C(=O)CCS(=O)(=O)c1ccc2c(c1)NC(=O)C(C)S2 (stereo not drawn) | i | i | i | i | i | · | · | · | ·
O=[N+]([O-])c1c(Nc2cccc(O)c2)cc(Cl)c2nonc12 | i | i | i | i | -11* | i | i | i | i
Cc1[nH]nc2ncc(C(=O)c3cc(Cl)cc(Cl)c3O)cc12 | i | i | i | i | i | · | · | · | ·
Cc1cc(NC(=O)CC2CCCC2)n(-c2nc3ccccc3[nH]2)n1 | i | i | i | i | i | · | · | · | ·
CCOC(=O)N/C(N)=N/c1nc2ccccc2s1 | i | i | i | i | -7.65* | i | i | i | i
C(=N\n1cnnc1)/c1ccc2ncccc2c1 | i | i | i | i | -4.66* | i | i | i | i
Cc1ccc(-n2ncc3c(N4CCC(C(N)=O)CC4)ncnc32)c(C)c1 | i | i | i | i | -10.3* | i | i | i | i
O=[N+]([O-])c1ccccc1S(=O)(=O)N1CCN(C2CCCC2)CC1 | i | i | i | i | i | · | · | · | ·
COc1cccc(CNc2nc(SC)ncc2CO)c1 | i | i | i | i | -4.77* | 80.3%* | i | i | i
O=C(Nc1ccncc1)c1cncc(Br)c1 | i | i | i | i | -5.45* | i | i | i | i
CC(Oc1ccccc1Cl)c1nnc(N)s1 (stereo not drawn) | i | i | i | i | -7.82* | i | i | i | i
Cc1ccc(C(=O)C2=C(O)C(=O)N(Cc3ccco3)C2c2cccc(Br)c2)o1 (stereo not drawn) | i | i | i | i | i | · | · | · | ·
CC(C)Cn1c(N)c(C(=O)COC(=O)c2cc(C(F)(F)F)nc3ccccc23)c(=O)n(C)c1=O | i | · | i | · | i | · | · | · | ·
CC(C)OC(=O)c1ccc(COC(=O)c2cnccn2)cc1 | i | i | i | i | -5.36* | i | i | i | i
CC(C)c1ccccc1NC(=S)NC1CCCCC1 | i | i | i | i | i | · | · | · | ·
COc1ccccc1OCCNC(=O)CC(NC(C)=O)c1ccccc1 (stereo not drawn) | i | i | i | i | i | · | · | · | ·
CCOc1ccc(C2C(C#N)=C(C)NC3=C2C(=O)c2ccccc23)cc1 (stereo not drawn) | i | i | i | i | i | · | · | · | ·
Nc1nnnn1/N=C/c1ccccc1OCc1ccc(Cl)cc1Cl | i | i | i | i | -4.76* | i | i | i | i
CCc1sc(NC(=O)COC)nc1-c1ccccc1 | i | i | i | i | -4.62* | i | i | i | i
CCCCCOC(=O)Cc1c(O)c2ccccc2[nH]c1=O | i | i | i | i | -7.93* | i | i | i | i
CC(C)(CO)NC(=O)Nc1ccc(Cl)c(Cl)c1 | i | i | i | i | -7.71* | i | i | i | i
Cc1ccsc1-c1nc(CSCC(=O)NCc2ccc3c(c2)OCO3)c(C)o1 | i | i | i | i | -4.83* | i | i | i | 50.8*
COCCNC(=O)C(=O)NCC1OCCN1C(=O)c1ccc(Cl)cc1 (stereo not drawn) | i | i | i | i | -5.63* | i | i | i | i
SMILES | MrgX1 agonist | RGS4 pot | MrgX1 allo act | RGS4 inh | MrgX1 antag | MrgX1 ant reconf | HEK293 Ca flux | HEK293 Ca counter | HEK293 Ca cntr2
CCCCCCNc1c([N+](=O)[O-])cc(C)cc1[N+](=O)[O-] | i | i | i | i | i | · | · | · | ·
COC(=O)Cc1ccc(NC(=O)c2ccccc2Br)cc1 | i | i | i | i | i | · | · | · | ·
O=C1CSC(c2ccccc2Cl)N1 (stereo not drawn) | i | i | i | i | i | · | · | · | ·
COc1ccc(NC(=S)NC(=O)c2cccnc2)cc1 | i | i | i | i | i | · | · | · | ·
COc1cccc(CNc2ccc(N3CCCCC3)cc2)c1OC | i | · | i | · | i | · | · | · | ·
COc1cc(CN(C)C(C)C(=O)Nc2ccc([N+](=O)[O-])cc2Cl)ccc1OC(F)F (stereo not drawn) | i | i | i | i | -21.3* | i | i | i | i
COc1ccc(OC)c(CCNC(=O)CN2C(=O)COc3ccc(S(=O)(=O)N4CCOCC4)cc32)c1 | i | i | i | i | i | · | · | · | ·
COc1ccc2occ(NC(C)=O)c2c1 | i | i | i | i | i | · | · | · | ·
CCN1CCN(/C=N/c2nc3c(s2)CCCC3)CC1 | i | i | i | i | -4.51* | i | i | i | i
Cc1ccc(S(=O)(=O)c2cc3c(=O)n4ccccc4nc3n(Cc3ccco3)c2=N)cc1 | i | i | i | i | -4.61* | 76.1%* | i | i | i
Cc1cccc(C(=O)OCC(=O)N2CCC(c3ccccc3)=N2)c1O | i | i | i | i | i | · | · | · | ·
COc1ccc(/C=N/NC(=O)c2ccccc2NC(=O)c2ccco2)c(OC)c1 | i | i | i | i | i | · | · | · | ·
